A short description of data set [1]: cells. As to conditions: Homo sapiens, HCT-116, 72 h.
Data set [2] has as its system MCF7. Description: cells. The conditions noted are these: Homo sapiens, MCF7, 72 h.
Data set [3] is described as follows: cells. The conditions noted are these: Homo sapiens, PC-3, 72 h.
The target of data set [4] is T1, Phosphatidylinositol 4,5-bisphosphate 3-kinase catalytic subunit beta isoform (Homo sapiens, UniProt P42338). Description: Inhibition of PI3Kbeta (unknown origin) after 1 hr by ADP-Glo Luminescent assay. Put shortly: (§1)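 Purchased PI3Kβ reaction run 1 h at room temperature. An aliquot was moved to a new plate and stopped with an equal volume of ADP-Glo reagent, equilibrated 40 min. Kinase detection reagent added, shaken 1 min, equilibrated 60 min, then luminescence read. Inhibition relative to DMSO (max) and no-enzyme (min) controls; IC50 from four-parameter Hill fit.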
Target sequence in this assay (P42338 whole entry, canonical isoform): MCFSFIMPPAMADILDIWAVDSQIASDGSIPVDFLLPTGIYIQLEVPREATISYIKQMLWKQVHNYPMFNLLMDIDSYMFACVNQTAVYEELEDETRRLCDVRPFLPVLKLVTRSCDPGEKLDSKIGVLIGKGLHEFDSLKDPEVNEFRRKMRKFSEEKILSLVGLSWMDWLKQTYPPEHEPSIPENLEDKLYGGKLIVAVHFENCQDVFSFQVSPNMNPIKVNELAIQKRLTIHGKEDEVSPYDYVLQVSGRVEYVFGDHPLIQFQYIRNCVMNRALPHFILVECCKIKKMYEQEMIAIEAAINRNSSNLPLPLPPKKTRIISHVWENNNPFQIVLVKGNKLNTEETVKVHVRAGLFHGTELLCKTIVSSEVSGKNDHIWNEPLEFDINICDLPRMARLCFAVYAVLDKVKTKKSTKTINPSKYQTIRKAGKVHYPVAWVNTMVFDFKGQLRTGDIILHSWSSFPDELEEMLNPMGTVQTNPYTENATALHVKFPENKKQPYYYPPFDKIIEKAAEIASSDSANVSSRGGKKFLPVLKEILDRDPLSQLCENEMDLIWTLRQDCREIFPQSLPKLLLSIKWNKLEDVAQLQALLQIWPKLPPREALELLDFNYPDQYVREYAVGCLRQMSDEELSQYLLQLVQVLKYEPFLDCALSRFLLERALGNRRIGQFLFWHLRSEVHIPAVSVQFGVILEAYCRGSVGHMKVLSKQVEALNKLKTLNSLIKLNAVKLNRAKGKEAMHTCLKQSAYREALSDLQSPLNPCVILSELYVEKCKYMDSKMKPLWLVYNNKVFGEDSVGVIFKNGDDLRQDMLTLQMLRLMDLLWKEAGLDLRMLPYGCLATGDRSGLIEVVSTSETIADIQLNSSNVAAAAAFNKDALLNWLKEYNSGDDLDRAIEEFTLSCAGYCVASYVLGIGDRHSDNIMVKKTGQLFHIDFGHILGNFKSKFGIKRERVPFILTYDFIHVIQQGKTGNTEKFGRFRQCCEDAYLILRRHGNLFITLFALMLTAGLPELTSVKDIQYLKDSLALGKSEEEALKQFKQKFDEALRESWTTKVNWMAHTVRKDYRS
(ADP-Glo turns the ADP formed in a reaction into a luminescent signal.)

Data set [5] has as its target T2, Phosphatidylinositol 4,5-bisphosphate 3-kinase catalytic subunit alpha isoform (Homo sapiens, UniProt P42336). Description: Inhibition of PI3Kalpha (unknown origin) after 1 hr by Kinase-Glo Luminescent assay.
The target in data set [6] is Serine/threonine-protein kinase mTOR (Homo sapiens, UniProt P42345). Briefly: Inhibition of mTOR (unknown origin) using ULight-4E-BP1 peptide as substrate after 1 hr by lance ultra assay.
The target of data set [7] is T3, Phosphatidylinositol 4,5-bisphosphate 3-kinase catalytic subunit delta isoform (Homo sapiens, UniProt O00329).
T3 sequence (O00329 whole entry): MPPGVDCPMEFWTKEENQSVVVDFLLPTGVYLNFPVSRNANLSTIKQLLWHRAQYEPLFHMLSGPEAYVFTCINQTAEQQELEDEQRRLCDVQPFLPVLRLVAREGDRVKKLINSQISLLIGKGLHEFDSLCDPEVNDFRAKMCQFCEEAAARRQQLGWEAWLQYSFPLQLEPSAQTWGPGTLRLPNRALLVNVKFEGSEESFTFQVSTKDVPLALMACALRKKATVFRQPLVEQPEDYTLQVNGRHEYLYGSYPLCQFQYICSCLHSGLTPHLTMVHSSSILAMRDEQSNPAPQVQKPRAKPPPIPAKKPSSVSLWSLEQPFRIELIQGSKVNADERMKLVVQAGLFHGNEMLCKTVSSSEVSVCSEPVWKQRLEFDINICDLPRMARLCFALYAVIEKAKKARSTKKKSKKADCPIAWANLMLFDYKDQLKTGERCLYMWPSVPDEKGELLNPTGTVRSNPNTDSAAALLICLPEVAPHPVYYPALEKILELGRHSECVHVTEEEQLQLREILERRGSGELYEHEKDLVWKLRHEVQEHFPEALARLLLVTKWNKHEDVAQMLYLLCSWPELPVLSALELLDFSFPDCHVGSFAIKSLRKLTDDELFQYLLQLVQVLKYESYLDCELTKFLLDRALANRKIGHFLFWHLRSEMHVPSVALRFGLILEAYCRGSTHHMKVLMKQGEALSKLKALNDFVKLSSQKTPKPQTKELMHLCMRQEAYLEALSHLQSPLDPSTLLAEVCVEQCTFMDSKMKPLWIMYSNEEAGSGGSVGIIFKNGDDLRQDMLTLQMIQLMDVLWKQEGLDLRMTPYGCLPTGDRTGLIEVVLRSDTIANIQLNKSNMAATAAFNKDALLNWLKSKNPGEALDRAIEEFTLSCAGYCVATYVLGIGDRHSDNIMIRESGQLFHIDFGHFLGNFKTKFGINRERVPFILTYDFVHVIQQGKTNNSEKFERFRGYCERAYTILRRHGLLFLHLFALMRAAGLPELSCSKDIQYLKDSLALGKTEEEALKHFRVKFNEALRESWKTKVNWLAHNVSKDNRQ
Description: Inhibition of PI3Kdelta (unknown origin) after 1 hr by ADP-Glo Luminescent assay.

Data set [8] relates to MCF7. Briefly: Inhibition of mTORC2 in human MCF7 cells assessed as downregulation of pAKT(Ser473) at 0.1 uM after 2 hrs by Western blot analysis. (In general: A western blot detects proteins with antibodies after separation by electrophoresis.)
The subject of data set [9] is MCF7. Briefly: Inhibition of mTORC1/2 in human MCF7 cells assessed as downregulation of pAKT(Ser473) and pS6(Ser235) at 0.5 uM after 2 hrs by Western blot analysis. The format is cell-based.
For data set [10], the target named is T4, Phosphatidylinositol 4,5-bisphosphate 3-kinase catalytic subunit gamma isoform (Homo sapiens, UniProt P48736). Briefly: Inhibition of PI3Kgamma (unknown origin) after 1 hr by ADP-Glo Luminescent assay.
Target sequence in this assay (P48736 whole entry, canonical isoform): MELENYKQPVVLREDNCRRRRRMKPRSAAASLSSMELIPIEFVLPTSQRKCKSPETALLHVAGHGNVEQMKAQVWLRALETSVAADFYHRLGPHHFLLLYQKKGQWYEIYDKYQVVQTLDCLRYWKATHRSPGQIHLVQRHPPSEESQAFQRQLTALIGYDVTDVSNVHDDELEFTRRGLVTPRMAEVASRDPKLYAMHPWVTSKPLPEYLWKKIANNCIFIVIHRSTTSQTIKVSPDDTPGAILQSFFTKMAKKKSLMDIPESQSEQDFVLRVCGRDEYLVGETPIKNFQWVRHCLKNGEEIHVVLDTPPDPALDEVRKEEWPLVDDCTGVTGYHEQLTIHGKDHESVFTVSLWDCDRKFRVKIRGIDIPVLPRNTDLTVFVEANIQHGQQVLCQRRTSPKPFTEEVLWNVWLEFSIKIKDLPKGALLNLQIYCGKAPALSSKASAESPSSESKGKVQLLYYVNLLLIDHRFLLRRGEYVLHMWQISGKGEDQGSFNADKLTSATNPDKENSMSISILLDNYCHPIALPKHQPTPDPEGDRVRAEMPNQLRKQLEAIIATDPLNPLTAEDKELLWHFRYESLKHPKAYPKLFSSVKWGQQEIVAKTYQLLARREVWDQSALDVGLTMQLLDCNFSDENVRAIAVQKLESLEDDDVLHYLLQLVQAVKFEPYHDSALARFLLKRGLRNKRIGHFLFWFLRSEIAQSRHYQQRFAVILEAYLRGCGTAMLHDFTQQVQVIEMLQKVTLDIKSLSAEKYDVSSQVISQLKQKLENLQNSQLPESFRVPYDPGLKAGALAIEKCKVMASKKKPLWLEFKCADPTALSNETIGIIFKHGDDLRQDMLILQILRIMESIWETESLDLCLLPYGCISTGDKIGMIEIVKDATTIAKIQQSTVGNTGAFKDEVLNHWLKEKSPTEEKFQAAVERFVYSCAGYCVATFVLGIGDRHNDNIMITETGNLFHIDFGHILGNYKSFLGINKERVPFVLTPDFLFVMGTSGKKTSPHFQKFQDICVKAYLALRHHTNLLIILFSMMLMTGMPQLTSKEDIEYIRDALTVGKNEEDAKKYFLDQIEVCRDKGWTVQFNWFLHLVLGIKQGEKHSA
The target in another data set is mTORC1 (Homo sapiens) (UniProt P42345+Q8N122+Q9BVC4). As to conditions: MCF7, 0.5 uM.
Chain of mTORC1 (Homo sapiens) (Q8N122 whole entry, looked up, other chains not shown): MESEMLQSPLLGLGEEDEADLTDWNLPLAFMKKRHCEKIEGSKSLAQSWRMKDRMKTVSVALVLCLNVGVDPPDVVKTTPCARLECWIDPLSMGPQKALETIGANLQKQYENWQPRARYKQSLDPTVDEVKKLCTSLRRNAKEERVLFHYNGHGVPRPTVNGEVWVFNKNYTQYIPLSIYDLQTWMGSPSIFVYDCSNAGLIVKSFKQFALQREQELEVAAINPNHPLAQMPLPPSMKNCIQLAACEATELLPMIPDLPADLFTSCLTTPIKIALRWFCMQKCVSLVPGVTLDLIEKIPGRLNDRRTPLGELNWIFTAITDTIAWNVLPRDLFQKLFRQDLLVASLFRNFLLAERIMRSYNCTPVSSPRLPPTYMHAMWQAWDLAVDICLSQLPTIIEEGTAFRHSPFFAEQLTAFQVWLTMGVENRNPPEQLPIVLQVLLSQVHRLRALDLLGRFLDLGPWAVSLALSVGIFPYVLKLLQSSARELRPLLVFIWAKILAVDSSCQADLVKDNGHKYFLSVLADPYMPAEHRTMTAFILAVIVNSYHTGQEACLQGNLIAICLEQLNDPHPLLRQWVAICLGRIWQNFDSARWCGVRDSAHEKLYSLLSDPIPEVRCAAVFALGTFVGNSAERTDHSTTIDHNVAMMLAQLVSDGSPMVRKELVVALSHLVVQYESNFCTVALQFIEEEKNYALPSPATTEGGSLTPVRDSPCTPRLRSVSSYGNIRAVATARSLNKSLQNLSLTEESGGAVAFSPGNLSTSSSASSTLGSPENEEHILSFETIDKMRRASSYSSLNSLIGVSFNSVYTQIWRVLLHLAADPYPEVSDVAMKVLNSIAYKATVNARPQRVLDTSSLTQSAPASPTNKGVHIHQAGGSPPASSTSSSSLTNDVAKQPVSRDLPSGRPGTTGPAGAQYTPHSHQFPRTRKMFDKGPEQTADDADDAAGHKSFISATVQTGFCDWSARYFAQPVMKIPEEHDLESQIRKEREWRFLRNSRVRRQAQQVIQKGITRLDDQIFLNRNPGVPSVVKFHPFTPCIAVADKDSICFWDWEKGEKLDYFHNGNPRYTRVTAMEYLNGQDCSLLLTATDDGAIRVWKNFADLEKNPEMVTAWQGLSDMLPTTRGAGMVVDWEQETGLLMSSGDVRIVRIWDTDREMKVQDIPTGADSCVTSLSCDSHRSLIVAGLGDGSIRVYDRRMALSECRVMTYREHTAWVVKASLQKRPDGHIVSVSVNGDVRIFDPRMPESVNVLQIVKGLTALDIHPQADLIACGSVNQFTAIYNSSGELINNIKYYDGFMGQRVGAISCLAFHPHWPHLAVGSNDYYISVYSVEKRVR
Chain of mTORC1 (Homo sapiens) (Q9BVC4 whole entry, looked up, other chains not shown): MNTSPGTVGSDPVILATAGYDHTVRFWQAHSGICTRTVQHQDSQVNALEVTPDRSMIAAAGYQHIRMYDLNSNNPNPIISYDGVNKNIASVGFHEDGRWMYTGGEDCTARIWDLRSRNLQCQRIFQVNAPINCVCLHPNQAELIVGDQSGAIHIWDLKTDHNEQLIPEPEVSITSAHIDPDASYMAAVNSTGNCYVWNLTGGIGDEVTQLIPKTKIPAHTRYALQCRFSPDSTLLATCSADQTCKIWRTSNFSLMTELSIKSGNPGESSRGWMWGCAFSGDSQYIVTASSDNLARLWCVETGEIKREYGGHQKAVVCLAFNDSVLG
Data set [11] relates to MCF7. Description: Inhibition of mTORC2 in human MCF7 cells assessed as downregulation of pAKT(Ser473) at 0.5 uM after 2 hrs by Western blot analysis. The class given is cell-based.
Data set [12] in a line: Metabolic stability in human liver microsomes after 30 mins. The class given is ADME. As to conditions: read-out: Stability. On the technique in general: Liver microsomes are vesicles of endoplasmic reticulum, rich in cytochrome P450 enzymes.
Data set [13] is described as follows: Metabolic stability in simulated intestinal fluid after 45 mins. The class given is ADME. As to conditions: simulated gi fluid, 0.75 h.
For data set [14], the target named is T5, Phosphatidylinositol 4,5-bisphosphate 3-kinase catalytic subunit delta isoform (Homo sapiens) (UniProt O00329).
T5 sequence (whole entry): T3 sequence (O00329 whole entry)
Briefly: Inhibition of PI3Kdelta (unknown origin) at 1 uM after 1 hr by ADP-Glo Luminescent assay.

In data set [15] the target is T2, Phosphatidylinositol 4,5-bisphosphate 3-kinase catalytic subunit alpha isoform. Briefly: Inhibition of PI3Kalpha (unknown origin) at 1 uM after 1 hr by Kinase-Glo Luminescent assay. Put shortly: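 Purchased PI3Kα in buffer of 50 mM HEPES pH 7.5, 3 mM MgCl2, 1 mM EDTA, 100 mM NaCl, 0.03% CHAPS, 2 mM DTT; substrate PIP2 plus ATP. Reaction 1 h at room temperature, stopped with Kinase-Glo reagent, 15 min equilibration, luminescence read. Percent inhibition from no-enzyme and DMSO controls; IC50 from four-parameter Hill fit.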

Data set [16] has as its target T1, Phosphatidylinositol 4,5-bisphosphate 3-kinase catalytic subunit beta isoform. Briefly: Inhibition of PI3Kbeta (unknown origin) at 1 uM after 1 hr by ADP-Glo Luminescent assay. A digest of the protocol: as §1
Target sequence in this assay (P42338 whole entry, looked up, canonical isoform): as the sequence (P42338 whole entry, canonical isoform) above
Data set [17] addresses T4, Phosphatidylinositol 4,5-bisphosphate 3-kinase catalytic subunit gamma isoform. Description: Inhibition of PI3Kgamma (unknown origin) at 1 uM after 1 hr by ADP-Glo Luminescent assay.
Target sequence in this assay (P48736 whole entry, looked up, canonical isoform): as the sequence (P48736 whole entry, canonical isoform) above
A short description of data set [18]: Metabolic stability in rat liver microsomes after 30 mins. The class given is ADME. The conditions noted are these: read-out: Stability.
The nature of data set [19]: Metabolic stability in simulated gastric fluid after 45 mins. The class given is ADME. As to conditions: simulated gi fluid, 0.75 h.
Data set [20] can be described thus: Metabolic stability in human liver microsomes after 60 mins. The class given is ADME. As to conditions: read-out: Stability.

Results on 18 compounds are retold here after ChEMBL document CHEMBL3734757, “Discovery of novel quinoline-based mTOR inhibitors via introducing intra-molecular hydrogen bonding scaffold (iMHBS): The design, synthesis and biological evaluation” (Bioorg Med Chem, 2015).

In general, IC50 refers to the concentration that inhibits the measured activity by half. The low end stands for higher potency, the high end for lower potency. By inhibition is commonly meant the drop in the measured response relative to a control, in per cent.

Molecules are shown by their SMILES. Activity calls are given as the source filed them. The rule behind the calls is not given here.

T2 sequence (P42336 whole entry, canonical isoform): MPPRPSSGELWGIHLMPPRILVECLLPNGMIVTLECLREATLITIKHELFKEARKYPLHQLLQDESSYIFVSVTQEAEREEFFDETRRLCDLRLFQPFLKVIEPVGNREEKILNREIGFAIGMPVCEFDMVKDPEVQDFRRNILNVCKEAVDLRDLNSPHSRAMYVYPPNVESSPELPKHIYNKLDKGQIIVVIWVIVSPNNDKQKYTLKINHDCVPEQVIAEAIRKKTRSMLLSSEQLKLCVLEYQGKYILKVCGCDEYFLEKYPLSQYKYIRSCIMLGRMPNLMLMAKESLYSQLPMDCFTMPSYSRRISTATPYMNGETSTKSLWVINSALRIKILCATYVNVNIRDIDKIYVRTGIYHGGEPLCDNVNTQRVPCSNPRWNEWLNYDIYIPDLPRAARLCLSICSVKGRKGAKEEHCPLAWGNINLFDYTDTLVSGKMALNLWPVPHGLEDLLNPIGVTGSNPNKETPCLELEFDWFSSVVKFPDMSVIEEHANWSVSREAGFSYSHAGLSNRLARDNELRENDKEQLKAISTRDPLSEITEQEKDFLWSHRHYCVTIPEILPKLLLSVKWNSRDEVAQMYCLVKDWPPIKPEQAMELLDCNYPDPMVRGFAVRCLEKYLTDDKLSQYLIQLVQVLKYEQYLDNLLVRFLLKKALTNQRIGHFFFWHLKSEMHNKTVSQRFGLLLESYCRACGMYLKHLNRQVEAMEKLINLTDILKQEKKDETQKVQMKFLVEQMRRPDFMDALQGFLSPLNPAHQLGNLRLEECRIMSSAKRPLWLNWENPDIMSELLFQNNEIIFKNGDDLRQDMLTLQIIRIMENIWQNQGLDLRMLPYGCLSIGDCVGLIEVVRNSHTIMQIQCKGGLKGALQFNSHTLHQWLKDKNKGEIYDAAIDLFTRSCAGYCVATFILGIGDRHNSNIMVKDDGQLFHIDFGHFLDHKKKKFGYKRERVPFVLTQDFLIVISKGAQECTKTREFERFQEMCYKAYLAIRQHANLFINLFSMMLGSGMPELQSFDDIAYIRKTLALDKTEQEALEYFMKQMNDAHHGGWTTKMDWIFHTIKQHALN

Turning to `CC(C)(C#N)c1ccc(Nc2c(C(N)=O)cnc3ccc(-c4ccc(N)nc4)cc23)cc1`, the figures for the IC50 in “cells [1]”, in the data set with MCF7 [2] and in “cells [3]” were 670 nM, 520 nM and 830 nM, respectively.
Taken in the same sequence, the figures for `Cn1nccc1-c1ccc2ncc(C(N)=O)c(Nc3ccc(C(C)(C)C#N)cc3)c2c1` were 17300 nM, 1250 nM and above 50000 nM.
Consider `CC(=O)N1CCN(c2ccc(Nc3c(C(N)=O)cnc4ccc(-c5cnc6ccccc6c5)cc34)cc2C(F)(F)F)CC1`, for which the half-maximal inhibitory concentration (IC50) is above 5000 nM in data set [4]; 2430 nM in data set [5]; 31 nM in [6]; above 5000 nM in [7]; 1290 nM in the data set “cells [1]”; 440 nM in the data set with MCF7 [2]. The concentration for half-maximal inhibition (IC50) in data set [10] is 939 nM; in the data set “cells [3]” it was 3900 nM. Moreover, the inhibition result with MCF7 [8] and in the data set on MCF7 [9] was “Active” in each case.
Consider `CN1CCN(CC(=O)N2CCN(c3ccc(Nc4c(C(N)=O)cnc5ccc(-c6cnc7ccccc7c6)cc45)cc3C(F)(F)F)CC2)CC1`, for which the IC50 in the data set “cells [1]” was found to be 970 nM; in the data set with MCF7 [2], 440 nM; in “cells [3]” it was 990 nM.
Taken in the same sequence, the figures for `COc1ccc(-c2ccc3ncc(C(N)=O)c(Nc4ccc(C(C)(C)C#N)cc4)c3c2)cn1` were 2570 nM, 1580 nM and 1660 nM.
`O=C(NC1CC1)c1cnc2ccc(-c3cnc4ccccc4c3)cc2c1Nc1ccc(N2CCNCC2)c(C(F)(F)F)c1` showed an IC50 in data set [6] above 3000 nM.
Turning to `CCC(=O)N1CCN(c2ccc(Nc3c(C(N)=O)cnc4ccc(-c5ccc(N)nc5)cc34)cc2C(F)(F)F)CC1`, the IC50 in the data set “cells [1]” was found to be 2400 nM; with MCF7 [2], 570 nM; in “cells [3]”, 1460 nM.
On to `CO[C@H]1C[C@@H]2CC[C@@H](C)[C@@](O)(O2)C(=O)C(=O)N2CCCC[C@H]2C(=O)O[C@H]([C@H](C)C[C@@H]2CC[C@@H](O)[C@H](OC)C2)CC(=O)[C@H](C)/C=C(\C)[C@@H](O)[C@@H](OC)C(=O)[C@H](C)C[C@H](C)/C=C/C=C/C=C/1C`, for which, at mTORC1 (Homo sapiens), the inhibition entry is “Active”. The inhibition entry in the data set on MCF7 [11] is “inactive”.
For the compound `NC(=O)c1cnc2ccc(-c3cnc4ccccc4c3)cc2c1Nc1cccc(C(F)(F)F)c1`, the 50% inhibitory concentration (IC50) in “cells [1]” came to 3170 nM; in the data set with MCF7 [2], 600 nM; in “cells [3]” it was 6390 nM.
Taken in the same sequence, the figures for `CS(=O)(=O)N1CCN(c2ccc(Nc3c(C(N)=O)cnc4ccc(-c5cnc6ccccc6c5)cc34)cc2C(F)(F)F)CC1` were 1000 nM, 360 nM and 3730 nM.
Taken in the same sequence, the figures for `NC(=O)c1cnc2ccc(-c3ccc(N)nc3)cc2c1Nc1cccc(C(F)(F)F)c1` were 1830 nM, 410 nM and 1080 nM.
`COc1ccc(-c2ccc3ncc(C(N)=O)c(Nc4ccc(N5CCNCC5)c(C(F)(F)F)c4)c3c2)cn1`: the IC50 in the data set “cells [1]” is 2050 nM; in the data set on MCF7 [2], 780 nM; in “cells [3]” it was 990 nM.
The like results for `CNC(=O)c1cnc2ccc(-c3cnc4ccccc4c3)cc2c1Nc1ccc(C(C)(C)C#N)cc1` were, in that order, 8730 nM, 1300 nM and 7120 nM.
The like results for `CNC(=O)c1cnc2ccc(-c3ccc(N)nc3)cc2c1Nc1ccc(C(C)(C)C#N)cc1` were, in that order, 4660 nM, 490 nM and 1740 nM.
As to `Cl.NC(=O)c1cnc2ccc(-c3cnc4ccccc4c3)cc2c1Nc1ccc(N2CCNCC2)c(C(F)(F)F)c1`, the remaining at 0.5 h in [12] came to 80%; in data set [18], 50%. Also, the Stability entry in data set [13] and in data set [19] was “Stable” in each case. Further, the inhibition in data set [14] came to 16.7%; in data set [15], 32.3%; in data set [16], 1%; in [17] it was 6.7%. Further, the IC50 in the data set “cells [1]” stood at 460 nM; with MCF7 [2] it was 240 nM; in “cells [3]”, 610 nM. In [20], the remaining at 1 h is 73%.
With `Cn1c(=O)n(-c2ccc(C(C)(C)C#N)cc2)c2c3cc(-c4cnc5ccccc5c4)ccc3ncc21` [DACTOLISIB], the IC50 in the data set “cells [1]” was 200 nM; in the data set on MCF7 [2], 50 nM; in the data set “cells [3]”, 210 nM.
As to `CC(C)(C#N)c1ccc(Nc2c(C(N)=O)cnc3ccc(-c4cnc5ccccc5c4)cc23)cc1`, the IC50 amounted to 33 nM in [6], 4560 nM in the data set “cells [1]”, 950 nM in the data set with MCF7 [2] and 2820 nM in the data set “cells [3]”. Besides, the inhibition in data set [15] is 26.9%; in data set [16], 10.3%; in data set [17], -2.4%.
As to `Cn1nccc1-c1ccc2ncc(C(N)=O)c(Nc3ccc(N4CCN(S(C)(=O)=O)CC4)c(C(F)(F)F)c3)c2c1`, the IC50 in “cells [1]” is 14700 nM; in the data set with MCF7 [2] it was 2690 nM; in “cells [3]”, 7080 nM.
